High-throughput results (PubChem BioAssay)
This is a sample that favours compounds with a hit; in the whole collection about 2.4% have one here.
VIM-2 inhibitor: inhibitors of Pseudomonas aeruginosa VIM-2 metallo-beta-lactamase; purified VIM-2, nitrocefin hydrolysis, epi-absorbance fluorescence; inhibition, % at 5.6 µM; 0.89% of 290,000 active;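 active = inhibition above the mean of all tested compounds plus 3 SD, cutoff set per screening run, cut at about 7.5% in these data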;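 also: red hydrolysis product quenches plate fluorescence so inhibitors raise well fluorescence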
M18AAP inhibitor: blocks P. falciparum M18 aspartyl aminopeptidase; recombinant PfM18AAP, H-Glu-NHMec fluorogenic cleavage; inhibition, % at 7.35 µM; 1.2% of 290,000 active;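 active = inhibition above the campaign mean inhibition over all tested compounds plus 3 SD, cut at about 28% in these data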
IMP-1 inhibitor: blocks Pseudomonas aeruginosa IMP-1 metallo-beta-lactamase; purified IMP-1, nitrocefin hydrolysis, epi-absorbance fluorescence; 0.45% of 290,000 active; inhibition, % at 5.6 µM;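 active = inhibition above the mean plus 3 SD of all compounds in the same screening run, cut at about 4.5% in these data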
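system = purified recombinant IMP-1 beta-lactamase | amount = 0.2 nM IMP-1, as dispensed | medium = HEPES buffer pH 7.1 with ZnSO4 and Brij 35 | times = 25 °C, 15 min preincubation, 25 min reaction | detection = plate fluorescence quenching by hydrolysis product, ex 480/em 530 nm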
sPLA2-III inh: Inhibits HGIII-sPLA2 liposome hydrolysis, primary screen; QFRET BODIPY PC-A2 liposome hydrolysis, fluorescence; inhibition, % at 12.2 µM; 0.56% of 370,000 active; Q9NZ20;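 active = inhibition above mean plus 3 SD of compounds lying within the high and low control bounds, cut at about 19% in these data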
Target sequence (Q9NZ20 whole entry, looked up): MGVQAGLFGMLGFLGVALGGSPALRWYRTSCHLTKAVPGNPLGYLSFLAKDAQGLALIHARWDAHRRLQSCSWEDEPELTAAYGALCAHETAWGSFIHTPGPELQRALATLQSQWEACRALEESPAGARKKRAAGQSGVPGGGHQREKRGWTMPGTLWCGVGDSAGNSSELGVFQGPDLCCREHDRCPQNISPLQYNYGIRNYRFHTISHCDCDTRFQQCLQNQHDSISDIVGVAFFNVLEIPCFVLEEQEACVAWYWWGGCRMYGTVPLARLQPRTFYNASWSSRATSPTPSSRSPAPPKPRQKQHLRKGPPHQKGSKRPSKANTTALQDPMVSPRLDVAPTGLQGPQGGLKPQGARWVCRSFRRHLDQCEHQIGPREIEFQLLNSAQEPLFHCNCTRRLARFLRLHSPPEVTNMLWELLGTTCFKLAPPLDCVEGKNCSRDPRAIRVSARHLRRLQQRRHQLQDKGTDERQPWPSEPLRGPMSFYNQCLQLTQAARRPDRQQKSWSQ
hGIII sPLA2 conf: human GIII-sPLA2 inhibition, confirmation; shares compounds with sPLA2-III inh; recombinant hGIII-sPLA2, BODIPY PC-A2 QFRET fluorescence; inhibition, % at 12.2 µM; 34% of 2,000 active; AID 743280;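 active = mean inhibition across triplicates above the hit cutoff set in the earlier primary screen, cut at about 19% in these data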
BODIPY interf: optically interferes with 535nm fluorescence in sPLA2 counter-screen. shares compounds with sPLA2-III inh. BODIPY FL product fluorescence interference, QFRET. inhibition, % at 12.2 µM. 8.5% of 2,000 active. AID 743282;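 active = average inhibition above the solvent-only control mean plus 3 SD, cut at about 6% in these data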
BODIPY interf DR: counter-screen for HGIII-sPLA2 inhibitors: 535nm fluorescence interference, dose response; shares compounds with sPLA2-III inh; BODIPY FL product fluorescence interference, cell-free; IC50, µM; 240 tested, under 10 active; AID 743455;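 active = IC50 at or below 10 µM; inactive = IC50 above 10 µM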
Hits are given with their value; – = inactive; · = no result shown; ! = not confirmed by another sample.

SMILES	VIM-2 inhibitor	M18AAP inhibitor	IMP-1 inhibitor	sPLA2-III inh	hGIII sPLA2 conf	BODIPY interf	others
O=C(CSCc1ccccc1)NNC(=S)Nc1cccc(Cl)c1Cl	–	–	–	38.0	35.1	–	BODIPY interf DR=–
COP(=O)(CC(=O)O)C(CC(C)C)NC(=O)OCc1ccccc1 (centres undefined)	·	·	·	–	·	·
C=CCn1c(-c2ccco2)n[nH]c1=S	–	–	–	21	–	–
O=C(NNc1ncc(C(F)(F)F)cc1Cl)c1c(Cl)cccc1Cl	–	–	–	–	·	·
C=CCN1C=C/C(=C\C=C(C#N)C#N)c2ccccc21	–	–	–	27.6	48.3	13.2
CCOc1cc(-c2n[nH]c(=S)n2Cc2ccccc2)ccc1OC(F)F	·	·	·	–	·	·
O=C1/C(=C/C=C/c2ccco2)SC(=S)N1NS(=O)(=O)c1ccccc1	–	–	–	–	·	·
O=C(CCc1ccccc1)N[C@H]1[C@@H](OC(=O)c2cnccn2)CCC[C@@]12C(=O)N(Cc1ccccc1)c1ccccc12	·	·	·	–	·	·
O=C(COC(=O)/C=C/c1ccc(Cl)cc1)Nc1ccc2c(c1)OCCO2	–	–	–	22.4	–	–
O=C(Nc1nc2ccccc2[nH]1)c1cccc(S(=O)(=O)N2CCOCC2)c1	–	–	–	–	·	·
Cc1ccc(S(=O)(=O)N2CCOCC2)cc1-c1n[nH]c(=S)n1-c1ccccc1	·	·	·	23	–	–
CCOc1ccccc1NC(=S)N1CCN(c2ccccc2)CC1	–	–	–	24	26	–
NNC(=O)c1nc[nH]c1C(=O)Nc1ccccc1	–	–	–	27	–	–
Cc1ccnc(SCc2cc(=O)c(OC(=O)c3ccc([N+](=O)[O-])cc3)co2)n1	·	·	·	–	·	·
O=C(C1CCCN(S(=O)(=O)c2ccc(Br)s2)C1)N1CCN(Cc2ccccc2)CC1 (centres undefined)	·	·	·	–	·	·
Cc1cc(N2CCCC2)ccc1NC(=O)COc1cccc(C(F)(F)F)c1	–	–	–	22	35	–	BODIPY interf DR=–
COc1ccc(CN2CCN(c3ccccn3)CC2)c(OC)c1C	–	–	–	19!	–	–
Cc1ccc(NC(=O)CCCSc2nc3ccccc3[nH]2)cc1	–	–	–	–	·	·
COc1ccccc1NC(=S)NNC(=O)c1ccccc1Br	–	–	–	22.1	–	–
O=C(NCCCn1ccnc1)/C(=C/c1ccccc1)NC(=O)c1ccccc1	–	–	–	–	·	·
O=C(Nc1nc(-c2ccccn2)cs1)c1ccco1	–	–	–	20	–	–
COCC(C)N=Cc1c(O)[nH]c2ccccc12 (centres undefined)	–	–	–	–	·	·
Oc1ccccc1N=Nc1ccccc1O	–	–	–	36	36	–	BODIPY interf DR=–
COC(=O)[C@@H]1C(c2c(OC)cc(OC)cc2OC)=NO[C@H]1C(=O)OC	–	–	–	20	–	–
CC(C)c1onc(C(=O)Nc2ccc3c(c2)OCO3)c1[N+](=O)[O-]	–	–	–	·	·	·
SMILES	VIM-2 inhibitor	M18AAP inhibitor	IMP-1 inhibitor	sPLA2-III inh	hGIII sPLA2 conf	BODIPY interf	others
CSc1nc(-c2ccc(Cl)cc2)nc(N)c1C#N	–	–	–	–	·	·
COc1ccc(CCNC(=O)Nc2nc(C(N)C3CCCCC3)cs2)cc1OC (centres undefined)	·	·	·	22.1	–	–
CC(C)CC(N)c1csc(Nc2ccc(C(=O)N(C)Cc3ccccc3)cn2)n1 (centres undefined)	·	·	·	21	–	–
Cc1nn(-c2ccccc2)c(C)c1C(=O)OCC(=O)N(C)C1CCS(=O)(=O)C1 (centres undefined)	–	–	–	20	–	–
C[C@H]1C2CC(OC(=O)NCCCc3ccccc3)C(C2)[C@H]2CCCCN21 (some centres undefined)	·	·	·	–	·	·
Cc1[nH]c(N=Nc2ccccc2)nc1N=Nc1ccccc1	–	–	–	25	–	9.0
Cc1cc[n+](-c2[nH]c(=O)sc2/C=N/N=C(\[O-])c2ccccc2)cc1C	–	–	–	–	·	·
CSc1nc2sc3c(c2c(=O)n1C)CCCC3	–	–	–	–	·	·
CN1C(=O)c2ccccc2CC12c1ccccc1C(=O)N2C (centres undefined)	·	·	·	–	·	·
CCc1nc2c(OCc3ccc(C(F)(F)F)cc3)cccn2c1N(C)C(=O)C(C)C	·	·	·	–	·	·
CCCNC(=S)Nc1ccc(CC(=O)OC)cc1	–	–	–	24	–	–
O=C(c1ccccc1O)N1N=C(C(F)(F)F)CC1(O)c1ccc([N+](=O)[O-])cc1 (centres undefined)	–	–	–	20.9	–	–
CC1CC(C)CN(C(=O)c2nn(C)c3c2CSc2ccccc2-3)C1 (centres undefined)	–	–	–	–	·	·
Cc1cc(C)nc(SCc2cc(=O)c(OC(=O)c3ccc(Cl)c([N+](=O)[O-])c3)co2)n1	–	–	–	21.7	–	–
O=C(NNC(=O)C1CCN(S(=O)(=O)c2c(Cl)cccc2Cl)CC1)c1ccccc1O	·	·	·	25.4	–	–
COc1ccc(O)c(/C=N/NC(=S)Nc2cccc(S(=O)(=O)N(C)C)c2)c1	11	–	–	24	–	12
O=C(CCl)NNC(=O)c1c(O)c2ccccc2[nH]c1=O	–	–	–	23	–	–
Cc1ccc2c(c1)C1CS(=O)(=O)N(CCc3ccccc3)C(=O)N1C2 (centres undefined)	·	·	·	19	–	–
Cc1ccccc1-n1c(=S)[nH]c2nc3c(cc2c1=O)COC(C)(C)C3	–	–	–	20	–	–
CCCNC(=O)c1ccc2c(=O)c(O)c(-c3cccc(Br)c3)[nH]c2c1	·	·	·	19.6	–	–
C=CCn1c(=N)c(C(=O)NCCCOC)cc2c(=O)n3ccccc3nc21	–	–	–	–	·	·
Cc1ccc2nc3c(cc(C(=O)NCC4CCCO4)n3C)c(=O)n2c1 (centres undefined)	–	–	–	·	·	·
Nc1ccc2c(c1)C(=O)c1cc(Cl)c(Cl)cc1-2	·	·	·	31.4	35.4	13.9
COc1ccc(NC(=S)N2CCN(c3ccccc3)CC2)c(OC)c1	–	–	–	–	·	·
Nc1[nH]n(-c2ccccc2)c(=O)c1N=Nc1ccccc1	–	–	–	23	33	6.3
CC(C)CN(CCCNC(=O)CN1N=C(c2ccc(Cl)cc2)CCC1=O)CC(C)C	–	–	–	25	32	–
O=c1oc(-c2ccc(Cl)c(Cl)c2)nn1-c1ccc(C(F)(F)F)cn1	–	–	–	30	23	7.8
C[C@@H]1CCCCO[C@@H](CN(C)S(=O)(=O)c2ccccc2)[C@@H](C)CN([C@H](C)CO)C(=O)c2cc(N(C)C)ccc2O1	·	·	·	–	·	·
Cc1ccc(NC(=S)NNC(=O)CSc2nnc(-c3ccc(Cl)cc3)n2C2CCCCC2)cc1	–	–	–	23	30	–	BODIPY interf DR=–
CS(=O)(=O)c1ccc(C(=O)OCC#CCSc2nnc(-c3cccc4ccccc34)o2)cc1	·	·	·	–	·	·
